In ChEMBL document CHEMBL4602675, “The Marine Natural Product Manzamine A Inhibits Cervical Cancer by Targeting the SIX1 Protein” (J Nat Prod, 2020):
Activity calls are given as the source filed them. The rule behind the calls is not given here.

Key:
HeLa [1] = assay: Cell cycle arrest in human HeLa cells assessed as accumulation at G2/M phase at 4 uM after 24 hrs by propidium iodide staining based flow cytometric analysis (reference value: 16.4%); format: functional
Method in brief: (§1)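 Cells in DMEM/10% FBS at 37 °C, 5% CO2 were given 4 μM for 24, 48 or 72 h, with DMSO as control. After trypsinization they were fixed in chilled 70% ethanol on ice for 30 min, treated with RNase A (1 mg/mL) for 30 min at room temperature, and stained with PI (20 μg/mL). At least 10 000 events were read by flow cytometry to give sub-G1, G0/G1, S and G2/M fractions; mean ± SEM.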

HeLa [2] = assay: Cell cycle arrest in human HeLa cells assessed as accumulation at G2/M phase at 4 uM after 48 hrs by propidium iodide staining based flow cytometric analysis (reference value: 16.2%); format: functional
C-33-A [3] = assay: Induction of apoptosis in human C33A cells assessed as early apoptotic cells at 4 uM after 48 hrs by Annexin V-FITC/PI double staining based flow cytometric analysis (reference value: 12.9%); format: functional
C-33-A [4] = assay: Cell cycle arrest in human C33A cells assessed as accumulation at G2/M phase at 4 uM after 48 hrs by propidium iodide staining based flow cytometric analysis (reference value: 26.7%); format: functional; method in brief: as §1
C-33-A [5] = assay: Induction of apoptosis in human C33A cells assessed as viable cells at 4 uM after 48 hrs by Annexin V-FITC/PI double staining based flow cytometric analysis (reference value: 82.8%); format: functional; conditions: read-out: Activity
C-33-A [6] = assay: Cell cycle arrest in human C33A cells assessed as accumulation at Sub G1 phase at 4 uM after 48 hrs by propidium iodide staining based flow cytometric analysis (reference value: 0.8%); format: functional; method in brief: as §1
SiHa [7] = assay: Cell cycle arrest in human SiHa cells assessed as accumulation at G2/M phase at 4 uM after 72 hrs by propidium iodide staining based flow cytometric analysis (reference value: 18%); format: functional
Method in brief: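 Cells in DMEM with 10% FBS, 2 mM L-glutamine, pen-strep, 37 °C, 5% CO2; seeded and left overnight, then treated at 4 μM with DMSO as control. Harvested by trypsin at 24, 48 or 72 h, fixed in chilled 70% ethanol 30 min on ice, RNase A (1 mg/mL) 30 min at room temperature, PI (20 μg/mL). Flow cytometry, ≥10 000 events, G0/G1, S, G2/M fractions; mean ± SEM.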

Ca-Ski [8] = assay: Cell cycle arrest in human CaSki cells assessed as decrease in accumulation at S phase at 4 uM incubated up to 72 hrs by propidium iodide staining based flow cytometric analysis; format: functional; method in brief: as §1
HeLa [9] = assay: Induction of apoptosis in human HeLa cells assessed as early apoptotic cells at 4 uM after 48 hrs by Annexin V-FITC/PI double staining based flow cytometric analysis (reference value: 10.7%); format: functional
C-33-A [10] = assay: Antiproliferative activity against human C33A cells assessed as reduction in cell viability after 72 hrs by CellTiter-Glo assay; format: functional, cell-based
Method in brief: (§2)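 ATP-based luminescent viability readout. Cells were grown in DMEM with 10% FBS, 2 mM L-glutamine and penicillin-streptomycin at 37 °C, 5% CO2. 2 × 10^4 cells/well were seeded, then exposed the next day to 0–40 μM for 24, 48 or 72 h. % viability = 100 × treated/control. IC50 was fitted from a sigmoid dose-response curve. Run at least three times in quadruplicate; mean ± SEM.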

SiHa [11] = assay: Induction of apoptosis in human SiHa cells assessed as viable cells at 4 uM after 48 hrs by Annexin V-FITC/PI double staining based flow cytometric analysis (reference value: 93.7%); format: functional; conditions: read-out: Activity
[12] = molecular target: T1, Homeobox protein SIX1 (Homo sapiens) (UniProt Q15475); assay: Potency index, ratio for inhibition activity of apigenin to test compound for inhibition of SIX1 in human C33A cells after 48 hrs by Western blot analysis; format: cell-based; conditions: C-33-A
T1 sequence (whole entry): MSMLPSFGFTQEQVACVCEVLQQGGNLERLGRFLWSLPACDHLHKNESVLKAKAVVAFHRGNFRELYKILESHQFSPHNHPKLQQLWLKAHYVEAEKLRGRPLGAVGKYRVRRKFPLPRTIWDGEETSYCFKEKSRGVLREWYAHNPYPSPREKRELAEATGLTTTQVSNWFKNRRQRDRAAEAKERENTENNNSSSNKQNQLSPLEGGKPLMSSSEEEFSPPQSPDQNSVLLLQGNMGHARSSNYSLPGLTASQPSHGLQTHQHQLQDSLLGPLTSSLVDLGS
Method in brief: (§3)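 Cells plated at 1 × 10^6 per 100 mm dish and treated next day for 48 h with test compound (2 or 4 μM) or apigenin (10, 20 or 40 μM). RIPA lysates with protease inhibitors; equal protein loaded for SDS-PAGE, then PVDF transfer. Blocked in 5% milk/TBST (3% BSA for CK2α); anti-SIX1 or anti-CK2α 1:500, HRP secondary 1:2000; chemiluminescent detection.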

HeLa [13] = assay: Antiproliferative activity against human HeLa cells assessed as reduction in cell viability after 24 hrs by CellTiter-Glo assay; format: functional, cell-based; method in brief: as §2
Ca-Ski [14] = assay: Cell cycle arrest in human CaSki cells assessed as accumulation at G2/M phase at 4 uM after 48 hrs by propidium iodide staining based flow cytometric analysis (reference value: 29.5%); format: functional; method in brief: as §1
[15] = molecular target: Casein kinase II subunit alpha (Homo sapiens) (UniProt P68400); assay: Potency index, ratio for inhibition activity of apigenin to test compound for inhibition of CK2alpha in human CaSki cells after 48 hrs by Western blot analysis; format: cell-based; conditions: Ca-Ski; method in brief: as §3
C-33-A [16] = assay: Induction of apoptosis in human C33A cells assessed as necrotic cells at 4 uM after 24 hrs by Annexin V-FITC/PI double staining based flow cytometric analysis; format: functional
Ca-Ski [17] = assay: Effect on total-Rb in human CaSki cells assessed decrease in Rb protein level at 2 to 4 uM after 48 hrs by Western blot analysis; format: ADME, cell-based
Method in brief: (§4)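 Cells were seeded at 1 × 10^6 per 100 mm dish and treated next day with 2 or 4 μM for 48 h. They were trypsinised, PBS-washed and lysed in RIPA with protease inhibitors. Equal protein was run on SDS-PAGE and transferred to PVDF. Primary antibodies were used at 1:500, with BSA 3% for blocking and antibodies for CK2α, Rb and pRb, otherwise 5% milk in TBST. HRP secondary at 1:2000, chemiluminescence detection.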

Ca-Ski [18] = assay: Antiproliferative activity against human CaSki cells assessed as reduction in cell viability after 24 hrs by CellTiter-Glo assay; format: functional, cell-based; method in brief: as §2
[19] = molecular target: T1, Homeobox protein SIX1 (Homo sapiens); assay: Inhibition of SIX1 in human C33A cells at 2 to 4 uM after 48 hrs by Western blot analysis; format: cell-based; conditions: C-33-A; method in brief: as §4
[20] = molecular target: Casein kinase II subunit alpha (Homo sapiens) (UniProt P68400); assay: Inhibition of CK2alpha in human HeLa cells at 2 to 4 uM after 48 hrs by Western blot analysis; format: cell-based; method in brief: as §4
SiHa [21] = assay: Induction of apoptosis in human SiHa cells assessed as early apoptotic cells at 4 uM after 24 hrs by Annexin V-FITC/PI double staining based flow cytometric analysis (reference value: 5.4%); format: functional
HeLa [22] = assay: Antiproliferative activity against human HeLa cells assessed as reduction in cell viability after 72 hrs by CellTiter-Glo assay; format: functional, cell-based; method in brief: as §2
HeLa [23] = assay: Induction of apoptosis in human HeLa cells assessed as viable cells at 4 uM after 48 hrs by Annexin V-FITC/PI double staining based flow cytometric analysis (reference value: 80.7%); format: functional; conditions: read-out: Activity

Sequence of Casein kinase II subunit alpha (Homo sapiens) (P68400 whole entry, looked up): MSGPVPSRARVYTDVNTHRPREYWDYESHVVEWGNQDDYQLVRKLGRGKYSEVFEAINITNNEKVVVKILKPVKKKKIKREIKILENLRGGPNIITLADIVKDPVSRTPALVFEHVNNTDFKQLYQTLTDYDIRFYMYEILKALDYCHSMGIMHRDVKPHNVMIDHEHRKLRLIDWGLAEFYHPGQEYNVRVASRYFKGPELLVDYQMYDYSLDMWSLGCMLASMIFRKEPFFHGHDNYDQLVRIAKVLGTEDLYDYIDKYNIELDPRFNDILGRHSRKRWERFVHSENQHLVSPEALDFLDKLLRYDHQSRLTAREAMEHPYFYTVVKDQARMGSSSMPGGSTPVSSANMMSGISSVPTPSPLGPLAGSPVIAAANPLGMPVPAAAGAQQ

O[C@]12C=C(c3nccc4c3[nH]c3ccccc34)[C@@H]3CCN(CCCC/C=C\CC1)C[C@@]31C[C@@H]3/C=C\CCCCN3[C@H]12 [MANZAMINE A] gave an Activity (HeLa [1]) of 13.8%, an Activity (HeLa [2]) of 20.8% and an Activity (C-33-A [3]) of 9.7%. For the same compound, the Activity (C-33-A [4]) was 18.3%, the viability at 4 µM (C-33-A [5]) was 63.6% and the Activity (C-33-A [6]) was 19.2%. The Activity (SiHa [7]) was 12.7%, the Activity (Ca-Ski [8]) was “Active” and the Activity (HeLa [9]) was 59%. The IC50 (C-33-A [10]) was 1.6 µM, the viability at 4 µM (SiHa [11]) was 66.4% and the Ratio [12] was 10. It also gave an IC50 (HeLa [13]) of 11.8 µM, an Activity (Ca-Ski [14]) of 10.1% and a Ratio [15] of 10. The Activity (C-33-A [16]) was 6.3%, the Activity (Ca-Ski [17]) was “Toxic” and the IC50 (Ca-Ski [18]) was 33.6 µM. For the same compound, the inhibition [19] was “Active”, the inhibition [20] was “Active” and the Activity (SiHa [21]) was 13.7%. The IC50 (HeLa [22]) was 5.3 µM and the viability at 4 µM (HeLa [23]) was 24.1%.
